Ba/F3 V617F tox: lowers viability of Ba/F3 cells expressing EpoR and JAK2V617F; AID 1446; inhibition, % at 5.6 µM; ATP luminescence; actives 1.1% (n = 220,000);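 active = inhibition above the campaign mean plus 3 SD over all tested compounds, cut at about 24% in these data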;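 note: cytokine-independent growth of Ba/F3 cells driven by EpoR plus mutant JAK2; 0% = DMSO-treated cells and 100% = JAK inhibitor I control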
b-catenin transl: beta-catenin nuclear translocation modulation; actives 0.3% (n = 190,000); nuclear translocation activity, % at 5 µM; AID 1665; HeLa beta-catenin nuclear translocation, immunofluorescence imaging;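 active = nuclear translocation activity above 50% at 5 µM, with a well cell count of 50 or more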;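 note: per-cell ratio of nuclear to cytoplasmic median beta-catenin stain intensity; plate controls were DMSO negative control for no effect and GSK-3 inhibitor IX positive control for full effect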
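Technique: fluorescence imaging of beta-catenin antibody stain plus DAPI / Material: human HeLa cell line / Incubation: compound treatment 24 h, 37°C, 5% CO2 / Read-out basis: % activation of per-cell nuclear versus cytoplasmic median beta-catenin signal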
KLF5 inhibitor: kruppel-like factor 5 inhibition. DLD-1 KLF5 promoter-luciferase reporter, luminescence. inhibition, % at 5 µM. actives 0.23% (n = 290,000);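 active = inhibition above a per-plate limit of that plate's mean compound inhibition plus 3 SD, cut at about 60% in these data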;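 note: 0% = DMSO wells and 100% = LY294002 at 200 µM; higher means less KLF5 promoter-driven luciferase light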
IEC-6 cytotox: kills IEC-6 intestinal cells in KLF5 counter-screen. IEC-6 cytotoxicity, luminescence viability. inhibition, % at 5 µM. actives 0.78% (n = 290,000). AID 1825; in the data active = inhibition above about 22%;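 note: 0% = plate median of test compound wells and 100% = cytotoxic reference compound wells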
MT stabilizer: microtubule stabilization, imaging screen; HeLa tubulin immunostaining HCS, 24 h; share of cells brighter than vehicle mean+2SD; % tubulin-high responders, % at 10 µM; actives 0.83% (n = 200,000);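 active = plate Z-score above 3 for both tubulin-high and condensed-nucleus cell shares, with cell loss under 80%, at 10 µM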;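 note: anti alpha tubulin signal scored within the nucleus-defined area of each cell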
BaF3 tox: parental Ba/F3 viability inhibition as JAK2V617F counter-screen | CellTiter-Glo ATP luminescence | inhibition, % at 5.6 µM | actives 1.1% (n = 220,000);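 active = inhibition above a per-campaign cutoff, the mean inhibition of all tested compounds plus 3 SD, cut at about 27% in these data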;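 note: 0% = DMSO wells and 100% = JAK Inhibitor I control wells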
Starred values were filed as active, the others as inactive; · = no result shown. This is a sample that favours compounds with a hit; in the whole collection about 2.1% have one here.

SMILES | Ba/F3 V617F tox | b-catenin transl | KLF5 inhibitor | IEC-6 cytotox | MT stabilizer | BaF3 tox
O=C(c1cccc(S(=O)(=O)N2CCCC2)c1)N1CCN(c2ccccc2)CC1 | 4 | · | -43 | -4 | 18* | 6
CCCCCN=CC1=C(O)CC(c2ccccc2)CC1=O (configuration not stated) | 1 | -3 | 7 | -1 | 4 | 2
O=S(=O)(c1cccs1)N1CCN(Cc2nc3ccccc3s2)CC1 | 2 | · | -1 | 5 | 4 | 5
N#Cc1c(-c2ccccc2)c(-c2ccccc2)nn(CC(=O)NNC(=O)Nc2ccccc2)c1=O | 20 | 21 | 24 | 16 | 23 | 43*
CCOC(=O)c1cnc(SC)nc1Oc1cccc(NC(=O)c2ccc(Cl)cc2)c1 | 3 | -2 | -8 | -3 | 3 | 6
O=C(O)c1ccc(NCCc2ccc(Cl)cc2)c([N+](=O)[O-])c1 | 3 | · | -56 | -2 | 3 | 13
O=[N+]([O-])c1ccc(N/N=C/c2ccc[nH]2)cc1 | 60* | 1 | 5 | 6 | 2 | 33*
Cc1cc(C)c(OCC(=O)N/N=C/c2ccc3c(c2)OCO3)c(C)c1 | 4 | 26 | -2 | -2 | 26* | 9
C=CCN1C(=S)N[C@@H]2CS(=O)(=O)C[C@@H]21 | -2 | -1 | -17 | -6 | · | -1
COc1cc2ncnc(Nc3cccc(Cl)c3)c2cc1OC | 2 | -2 | -32 | 21 | · | -1
O=C1NC2=C(C(=O)CCC2)C(c2ccc([N+](=O)[O-])cc2)N1 (configuration not stated) | · | · | -23 | -1 | · | ·
CC(=O)Nc1ccccc1N(C)S(=O)(=O)c1ccc(C)cc1 | -3 | 5 | 7 | 2 | 47* | 3
O=C1CC(c2ccccc2F)c2cc3c(cc2N1)CCC3 (configuration not stated) | 63* | 131* | -8 | 16 | 44* | 77*
COc1ccccc1NS(=O)(=O)/C=C/c1ccccc1 | -4 | 3 | 19 | -9 | 7 | -3
NC1=NC2(CCCCC2)N=C(Nc2ccc(F)cc2F)N1 | -3 | 1 | -7 | -2 | 2 | -10
COc1cccc2c(Nc3ccccc3C)cc(C)nc12 | · | · | -32 | 2 | · | ·
O=S(=O)(c1cccc(C(F)(F)F)c1)N1CCCC1c1cccnc1 (configuration not stated) | -1 | -1 | 20 | 16 | · | 32*
CCCCC(=O)NC(c1ccco1)c1cc(Cl)c2cccnc2c1O (configuration not stated) | 3 | 2 | -2 | -4 | 2 | 7
CC(C)c1ccccc1NC(=S)NCc1ccncc1 | 3 | 1 | -10 | -8 | 6 | 8
CCc1ccc(OCCCOc2ccc(C=O)cc2)cc1 | 1 | · | -48 | -5 | 2 | 102*
CCC(=O)Nc1nc(-c2cc([N+](=O)[O-])cs2)cs1 | 4 | 0 | -76 | 0 | 2 | 5
Cc1ccc(OCC(=O)N/N=C\c2c(C)n(C)c3ccccc23)c([N+](=O)[O-])c1 | 2 | 3 | 4 | 5 | 47* | 5
COc1cccc(/C=N/Nc2nc(C)cc(=O)[nH]2)c1OC | · | · | -31 | -5 | · | ·
COC(=O)c1sccc1NC(=S)N1CCN(c2ccccc2F)CC1 | -2 | · | 27 | 3 | 5 | 2
O=C(N/N=C/c1cn(-c2ccccc2)nc1-c1ccc(F)cc1)c1ccc2c(c1)OCO2 | -4 | 1 | -21 | -2 | 16* | 2
SMILES | Ba/F3 V617F tox | b-catenin transl | KLF5 inhibitor | IEC-6 cytotox | MT stabilizer | BaF3 tox
Cc1ccc(NC(=O)C2CCCCC2)c(O)c1 | 1 | -2 | -23 | 2 | 2 | 3
Cc1ccc(C(=O)c2cc([N+](=O)[O-])ccc2N2CCOCC2)cc1C | 85* | 10 | 6 | 6 | 20* | 76*
Cc1c(/C=N/NC(=O)c2ccc3c(c2)OCO3)cnn1C | 1 | 3 | -28 | 3 | 3 | -2
CN1/C(=C\C(=O)COC(=O)CNC(=O)c2ccccc2F)C(C)(C)c2ccccc21 | 15 | 1 | -15 | 8 | 3 | 8
O=C(O)CCCCCNS(=O)(=O)c1cccc2c1C(=O)c1ccccc1C2=O | 6 | -1 | -1 | 26* | 5 | 13
Cc1ccc(NC(=O)c2c(C(F)(F)F)nn(C)c2SCc2cccc(C(F)(F)F)c2)cc1C | 43* | · | 8 | 12 | 2 | 48*
